From ChEMBL document CHEMBL4020842, “Discovery of N1-(4-((7-Cyclopentyl-6-(dimethylcarbamoyl)-7 H-pyrrolo[2,3- d]pyrimidin-2-yl)amino)phenyl)- N8-hydroxyoctanediamide as a Novel Inhibitor Targeting Cyclin-dependent Kinase 4/9 (CDK4/9) and Histone Deacetlyase1 (HDAC1) against Malignant Cancer” (J Med Chem, 2018)
Active and inactive are the calls of the source. The calls are words filed in the database; no cut-off is given here.

Experiments:
A549 [1] = test: Induction of apoptosis in human A549 cells assessed as early apoptotic cells at 5 uM after 48 hrs by annexin V-FITC/propidium iodide staining based flow cytometry (reference value: 0.41%); format: functional
HepG2 [2] = test: Induction of apoptosis in human HepG2 cells assessed as live cells at 10 uM after 48 hrs by annexin V-FITC/propidium iodide staining based flow cytometry (reference value: 96.7%); format: functional
A549 [3] = test: Induction of apoptosis in human A549 cells assessed as early apoptotic cells at 1 uM after 48 hrs by annexin V-FITC/propidium iodide staining based flow cytometry (reference value: 0.41%); format: functional
MDA-MB-231 [4] = test: Induction of apoptosis in human MDA-MB-231 cells assessed as necrotic cells at 5 uM after 48 hrs by annexin V-FITC/propidium iodide staining based flow cytometry (reference value: […]); format: functional
MDA-MB-231 [5] = test: Induction of apoptosis in human MDA-MB-231 cells assessed as late apoptotic cells at 5 uM after 48 hrs by annexin V-FITC/propidium iodide staining based flow cytometry (reference value: 1.53%); format: functional
MDA-MB-231 [6] = test: Induction of apoptosis in human MDA-MB-231 cells assessed as live cells at 1 uM after 48 hrs by annexin V-FITC/propidium iodide staining based flow cytometry (reference value: 98.1%); format: functional
T47D [7] = test: Cytotoxicity against human T47D cells assessed as reduction in cell viability after 72 hrs by CCK8 assay; format: functional, cell-based
[8] = target: CDK3/Cyclin E (Homo sapiens) (UniProt P24864+Q00526); test: Inhibition of recombinant human full length C-terminal 6His-tagged CDK3/N-terminal GST-tagged Cyclin-E co-expressed in baculovirus infected sf21 cells at 1 uM relative to control
[9] = target: Cyclin-dependent kinase 1/cyclin B1 (Homo sapiens) (UniProt P06493+P14635); test: Inhibition of recombinant human full length C-terminal 6His-tagged CDK1/N-terminal GST-tagged Cyclin-B co-expressed in baculovirus infected sf21 cells at 1 uM using histone H1 substrate in presence of [gamma33P]ATP after 10 mins by scintillation counting method relative to control
Sequence of Cyclin-dependent kinase 1/cyclin B1 (Homo sapiens) (P06493 whole entry, looked up): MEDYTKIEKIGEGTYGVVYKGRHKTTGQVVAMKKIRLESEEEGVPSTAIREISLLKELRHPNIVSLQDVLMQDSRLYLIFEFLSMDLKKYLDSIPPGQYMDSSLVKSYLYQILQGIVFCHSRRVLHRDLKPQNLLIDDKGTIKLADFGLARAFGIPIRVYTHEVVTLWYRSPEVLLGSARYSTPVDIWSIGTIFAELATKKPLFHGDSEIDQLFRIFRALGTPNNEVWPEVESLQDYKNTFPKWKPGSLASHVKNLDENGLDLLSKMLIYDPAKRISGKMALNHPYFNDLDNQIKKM
Sequence of Cyclin-dependent kinase 1/cyclin B1 (Homo sapiens) (P14635 whole entry, looked up): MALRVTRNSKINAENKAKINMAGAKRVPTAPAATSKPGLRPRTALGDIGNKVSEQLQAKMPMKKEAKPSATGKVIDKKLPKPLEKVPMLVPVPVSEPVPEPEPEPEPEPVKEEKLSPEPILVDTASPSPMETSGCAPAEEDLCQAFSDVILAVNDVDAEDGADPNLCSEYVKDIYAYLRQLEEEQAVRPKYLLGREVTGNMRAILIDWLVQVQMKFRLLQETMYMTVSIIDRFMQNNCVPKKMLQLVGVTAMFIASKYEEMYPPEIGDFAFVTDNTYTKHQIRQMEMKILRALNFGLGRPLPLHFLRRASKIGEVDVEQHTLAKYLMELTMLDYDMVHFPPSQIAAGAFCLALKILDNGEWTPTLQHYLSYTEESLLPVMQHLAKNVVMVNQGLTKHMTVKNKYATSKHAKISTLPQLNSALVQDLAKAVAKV

[10] = target: Serine/threonine-protein kinase TAO2 (Homo sapiens, UniProt Q9UL54); test: Inhibition of recombinant human N-terminal His6-tagged TAO2 expressed in sf21 cells
Sequence of Serine/threonine-protein kinase TAO2 (Q9UL54 whole entry): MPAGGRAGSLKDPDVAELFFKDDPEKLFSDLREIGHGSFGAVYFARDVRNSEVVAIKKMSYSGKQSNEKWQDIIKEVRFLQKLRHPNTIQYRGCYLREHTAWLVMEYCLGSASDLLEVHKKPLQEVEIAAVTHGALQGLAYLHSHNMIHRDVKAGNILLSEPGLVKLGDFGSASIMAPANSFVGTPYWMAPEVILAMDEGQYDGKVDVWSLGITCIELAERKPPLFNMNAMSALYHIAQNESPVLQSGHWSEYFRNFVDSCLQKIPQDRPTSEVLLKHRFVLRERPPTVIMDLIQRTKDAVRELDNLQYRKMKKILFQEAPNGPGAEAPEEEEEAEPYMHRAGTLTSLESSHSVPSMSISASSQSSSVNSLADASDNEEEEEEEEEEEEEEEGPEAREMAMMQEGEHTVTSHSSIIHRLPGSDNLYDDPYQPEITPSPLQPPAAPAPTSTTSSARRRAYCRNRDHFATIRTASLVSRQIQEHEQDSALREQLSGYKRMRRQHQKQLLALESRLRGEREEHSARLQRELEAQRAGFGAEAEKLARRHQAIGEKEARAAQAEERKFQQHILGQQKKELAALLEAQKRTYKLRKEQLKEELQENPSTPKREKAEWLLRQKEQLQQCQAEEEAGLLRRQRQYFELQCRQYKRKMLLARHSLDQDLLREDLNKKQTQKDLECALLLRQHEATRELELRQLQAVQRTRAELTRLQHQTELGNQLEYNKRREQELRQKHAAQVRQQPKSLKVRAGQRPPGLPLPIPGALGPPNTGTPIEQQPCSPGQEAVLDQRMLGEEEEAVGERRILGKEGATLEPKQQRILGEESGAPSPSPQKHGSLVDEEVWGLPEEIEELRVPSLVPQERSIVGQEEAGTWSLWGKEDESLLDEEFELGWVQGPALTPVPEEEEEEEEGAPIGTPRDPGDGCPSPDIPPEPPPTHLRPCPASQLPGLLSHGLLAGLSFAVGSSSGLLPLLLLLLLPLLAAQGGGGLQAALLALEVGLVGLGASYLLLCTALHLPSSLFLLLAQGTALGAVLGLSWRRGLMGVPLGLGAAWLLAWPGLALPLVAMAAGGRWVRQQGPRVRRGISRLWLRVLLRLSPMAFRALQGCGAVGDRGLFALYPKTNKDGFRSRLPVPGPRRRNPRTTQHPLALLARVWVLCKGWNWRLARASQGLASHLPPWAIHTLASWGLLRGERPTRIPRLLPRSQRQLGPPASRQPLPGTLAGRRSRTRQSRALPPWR

[11] = target: Vascular endothelial growth factor receptor 3 (Homo sapiens, UniProt P35916); test: Inhibition of recombinant human N-terminal GST-tagged FLT4 (800-end residues) expressed in baculovirus infected sf21 cells
Sequence of Vascular endothelial growth factor receptor 3 (P35916 whole entry, the tested form may be a part): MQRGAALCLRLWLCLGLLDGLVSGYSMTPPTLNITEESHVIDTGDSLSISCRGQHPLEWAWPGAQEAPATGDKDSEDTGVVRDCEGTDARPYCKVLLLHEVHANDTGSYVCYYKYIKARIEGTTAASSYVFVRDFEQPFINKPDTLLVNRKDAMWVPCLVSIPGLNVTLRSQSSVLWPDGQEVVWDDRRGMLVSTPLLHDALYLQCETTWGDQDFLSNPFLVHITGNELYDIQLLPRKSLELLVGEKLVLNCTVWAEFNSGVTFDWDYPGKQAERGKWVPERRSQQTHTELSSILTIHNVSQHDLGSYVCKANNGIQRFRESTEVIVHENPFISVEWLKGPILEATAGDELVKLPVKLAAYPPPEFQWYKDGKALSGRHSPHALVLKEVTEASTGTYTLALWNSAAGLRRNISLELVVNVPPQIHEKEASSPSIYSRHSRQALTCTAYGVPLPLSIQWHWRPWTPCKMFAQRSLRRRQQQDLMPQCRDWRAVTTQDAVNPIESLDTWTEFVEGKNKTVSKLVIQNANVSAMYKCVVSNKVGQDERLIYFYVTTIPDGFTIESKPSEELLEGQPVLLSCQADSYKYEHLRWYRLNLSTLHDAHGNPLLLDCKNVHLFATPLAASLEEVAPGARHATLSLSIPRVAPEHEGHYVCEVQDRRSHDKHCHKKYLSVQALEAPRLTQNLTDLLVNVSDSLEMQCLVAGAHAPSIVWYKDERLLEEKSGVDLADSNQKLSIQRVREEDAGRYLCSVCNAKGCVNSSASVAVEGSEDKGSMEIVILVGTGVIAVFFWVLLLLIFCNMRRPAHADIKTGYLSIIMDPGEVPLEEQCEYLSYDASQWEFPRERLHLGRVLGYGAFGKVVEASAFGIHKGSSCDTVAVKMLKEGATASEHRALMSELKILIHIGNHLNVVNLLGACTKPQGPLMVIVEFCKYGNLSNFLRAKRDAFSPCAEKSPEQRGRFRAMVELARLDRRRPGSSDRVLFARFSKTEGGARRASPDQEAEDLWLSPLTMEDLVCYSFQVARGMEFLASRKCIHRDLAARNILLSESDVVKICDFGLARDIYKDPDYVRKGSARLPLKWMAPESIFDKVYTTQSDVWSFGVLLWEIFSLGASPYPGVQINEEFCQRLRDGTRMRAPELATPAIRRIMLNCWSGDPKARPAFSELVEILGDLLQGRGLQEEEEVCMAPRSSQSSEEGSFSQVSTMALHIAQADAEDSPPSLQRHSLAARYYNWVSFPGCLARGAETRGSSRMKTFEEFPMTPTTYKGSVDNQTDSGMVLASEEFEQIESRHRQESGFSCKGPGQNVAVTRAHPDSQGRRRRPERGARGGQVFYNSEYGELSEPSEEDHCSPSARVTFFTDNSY

LIM domain kinase 1 = LIM domain kinase 1 (Homo sapiens, UniProt P53667); test: Inhibition of recombinant human N-terminal His6-tagged LIMK1 (285 to 638 residues) expressed in baculovirus infected sf21 cells
Sequence of LIM domain kinase 1 (P53667 whole entry, the tested form may be a part): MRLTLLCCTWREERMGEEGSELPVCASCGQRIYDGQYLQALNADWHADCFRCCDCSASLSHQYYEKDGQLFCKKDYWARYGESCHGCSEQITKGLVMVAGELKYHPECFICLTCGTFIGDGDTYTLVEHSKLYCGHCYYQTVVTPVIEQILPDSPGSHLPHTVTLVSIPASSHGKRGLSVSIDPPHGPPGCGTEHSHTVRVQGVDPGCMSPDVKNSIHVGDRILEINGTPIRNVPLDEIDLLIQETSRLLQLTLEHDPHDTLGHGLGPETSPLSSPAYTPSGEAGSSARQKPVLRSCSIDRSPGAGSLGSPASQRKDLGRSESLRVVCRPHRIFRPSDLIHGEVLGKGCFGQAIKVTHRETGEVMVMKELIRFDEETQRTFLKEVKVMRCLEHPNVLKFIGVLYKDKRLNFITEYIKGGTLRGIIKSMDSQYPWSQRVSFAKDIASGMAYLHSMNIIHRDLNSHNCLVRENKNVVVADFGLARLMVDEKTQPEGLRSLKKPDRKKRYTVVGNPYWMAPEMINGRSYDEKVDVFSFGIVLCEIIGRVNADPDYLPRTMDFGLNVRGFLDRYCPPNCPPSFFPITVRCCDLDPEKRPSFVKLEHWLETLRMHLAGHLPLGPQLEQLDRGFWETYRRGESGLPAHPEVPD

NCI-H460 = test: Cytotoxicity against human NCI-H460 cells assessed as reduction in cell viability after 72 hrs by CCK8 assay; format: functional, cell-based; details: NCI-H460, 72 h
A549 [12] = test: Induction of apoptosis in human A549 cells assessed as early apoptotic cells at 10 uM after 48 hrs by annexin V-FITC/propidium iodide staining based flow cytometry (reference value: 0.41%); format: functional
MDA-MB-231 [13] = test: Cytotoxicity against human MDA-MB-231 cells assessed as reduction in cell viability after 72 hrs by CCK8 assay; format: functional, cell-based; details: MDA-MB-231, 72 h
Histone deacetylase 1 [14] = target: T1, Histone deacetylase 1 (Homo sapiens, UniProt Q13547); test: Potency index, ratio of vorinostat IC50 to compound IC50 for HDAC1 (unknown origin)
T1 sequence (Q13547 whole entry): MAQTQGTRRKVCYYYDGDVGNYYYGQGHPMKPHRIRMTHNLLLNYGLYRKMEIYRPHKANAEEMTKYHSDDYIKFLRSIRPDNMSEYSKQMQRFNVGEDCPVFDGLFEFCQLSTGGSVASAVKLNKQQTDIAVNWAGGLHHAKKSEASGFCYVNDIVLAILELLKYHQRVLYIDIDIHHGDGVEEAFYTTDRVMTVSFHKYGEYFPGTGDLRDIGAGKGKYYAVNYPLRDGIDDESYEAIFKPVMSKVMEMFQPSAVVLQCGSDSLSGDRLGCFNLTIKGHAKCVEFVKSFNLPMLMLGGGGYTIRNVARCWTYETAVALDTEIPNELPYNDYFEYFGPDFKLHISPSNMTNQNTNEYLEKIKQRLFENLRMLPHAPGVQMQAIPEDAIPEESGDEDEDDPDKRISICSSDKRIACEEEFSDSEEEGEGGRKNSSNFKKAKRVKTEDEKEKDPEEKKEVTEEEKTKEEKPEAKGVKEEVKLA

HepG2 [15] = test: Induction of apoptosis in human HepG2 cells assessed as late apoptotic cells at 10 uM after 48 hrs by annexin V-FITC/propidium iodide staining based flow cytometry (reference value: 0.64%); format: functional
HepG2 [16] = test: Induction of apoptosis in human HepG2 cells assessed as necrotic cells at 10 uM after 48 hrs by annexin V-FITC/propidium iodide staining based flow cytometry (reference value: 2.32%); format: functional
HepG2 [17] = test: Induction of apoptosis in human HepG2 cells assessed as live cells at 5 uM after 48 hrs by annexin V-FITC/propidium iodide staining based flow cytometry (reference value: 96.7%); format: functional
Hep 3B2 = test: Induction of apoptosis in human Hep3B cells assessed as late apoptotic cells at 1 uM after 48 hrs by annexin V-FITC/propidium iodide staining based flow cytometry (reference value: 5.25%); format: functional
T47D [18] = test: Downregulation of CDK4 protein expression in human T47D cells after 48 hrs by Western blot method; format: functional, cell-based
Outline: (§1)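 Treated cells were lysed and CDK4 and cyclin D1 protein levels were assessed by Western blot.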

A549 [19] = test: Downregulation of CDK4 protein expression in human A549 cells after 48 hrs by Western blot method; format: functional, cell-based
A549 [20] = test: Downregulation of Cyclin-D1 protein expression in human A549 cells after 48 hrs by Western blot method; format: functional, cell-based; outline: as §1
Histone deacetylase 1 [21] = target: T1, Histone deacetylase 1; test: Inhibition of HDAC1 in human Hep3B cells assessed as increase in acetylated-histone H3 level at 1 to 5 uM after 48 hrs by Western blot method; format: cell-based
MDA-MB-231 [22] = test: Induction of apoptosis in human MDA-MB-231 cells assessed as caspase-3 cleavage after 48 hrs by Western blot method; format: functional, cell-based
Outline: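 Cells were treated with or without test agent, alongside a control, for 48h. They were then lysed and analysed by Western blot for Bcl-2 protein and cleaved caspase 3.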

Histone deacetylase 1 [23] = target: T1, Histone deacetylase 1; test: Inhibition of HDAC1 in human T47D cells assessed as increase in p53 phosphorylation at Ser15 residue at 1 to 5 uM after 48 hrs by Western blot method; format: cell-based
Histone deacetylase 1 [24] = target: T1, Histone deacetylase 1; test: Inhibition of HDAC1 in human HepG2 cells assessed as increase in p53 phosphorylation at Ser15 residue at 1 to 5 uM after 48 hrs by Western blot method; format: cell-based
[25] = Clearance in Sprague-Dawley rat at 20 mg/kg, iv administered as single dose by HPLC analysis; format: ADME, organism-based; details: in vivo
[26] = MRT (0 to infinity) in Sprague-Dawley rat at 20 mg/kg, ip administered as single dose by HPLC analysis; format: ADME, organism-based; details: in vivo
Rattus norvegicus = test: Apparent volume of distribution at steady state in Sprague-Dawley rat at 20 mg/kg, ip administered as single dose by HPLC analysis; format: ADME, organism-based; details: in vivo
[27] = Clearance in Sprague-Dawley rat at 20 mg/kg, ip administered as single dose by HPLC analysis; format: ADME, organism-based; details: in vivo
4T1 [28] = test: Antitumor activity against mouse Fluc-labeled 4T1 cells implanted in Balb/c mouse assessed as tumor growth inhibition at 130 mg/kg, ip administered daily for 18 days measured after 8 to 25 days by bioluminescence assay relative to control; format: functional; details: 4T1, ip, read-out: TGI
4T1 [29] = test: Antitumor activity against mouse Fluc-labeled 4T1 cells implanted in Balb/c mouse assessed as tumor growth inhibition at 90 mg/kg, po administered daily via gavage for 18 days by bioluminescence assay relative to control; format: functional; details: 4T1, po, 432 h, read-out: TGI
Outline: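 Fluc-labelled 4T1 cells (lentiviral transduction) were implanted orthotopically into the mammary fat pads of female BALB/c mice aged 6–8 weeks. Treatment started once tumours averaged 100 mm3, given daily by oral gavage. Tumour burden was followed by bioluminescence imaging of Fluc reporter expression.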

For CN(C)C(=O)c1cc2cnc(Nc3ccc(NC(=O)CCCCCCC(=O)NO)cc3)nc2n1C1CCCC1, the Activity (A549 [1]) was 2.41%, the Activity (HepG2 [2]) was 73.3% and the Activity (A549 [3]) was 0.57%. The Activity (MDA-MB-231 [4]) was 1.36%, the Activity (MDA-MB-231 [5]) was 5.76% and the Activity (MDA-MB-231 [6]) was 95.6%. It also gave an IC50 (T47D [7]) of 2590 nM, an inhibition [8] of 68% and an inhibition [9] of 55%. For the same compound, the IC50 [10] was 84 nM, the IC50 [11] was 43 nM and the IC50 (LIM domain kinase 1) was 44 nM. For the same compound, the IC50 (NCI-H460) was 3780 nM, the Activity (A549 [12]) was 5.95% and the IC50 (MDA-MB-231 [13]) was 1860 nM. For the same compound, the Ratio IC50 (Histone deacetylase 1 [14]) was over 10, the Activity (HepG2 [15]) was 11.7% and the Activity (HepG2 [16]) was 5.75%. For the same compound, the Activity (HepG2 [17]) was 76.4%, the Activity (Hep 3B2) was 7.09% and the Activity (T47D [18]) was “Dose-dependent effect”. The Activity (A549 [19]) was “Dose-dependent effect”, the Activity (A549 [20]) was “Dose-dependent effect” and the inhibition (Histone deacetylase 1 [21]) was “Active”. The Activity (MDA-MB-231 [22]) was “Active”, the inhibition (Histone deacetylase 1 [23]) was “Active” and the inhibition (Histone deacetylase 1 [24]) was “Active”. The clearance [25] was 69 mL/min/kg, the MRT inf [26] was 13.8 h and the “Vdss(app)” value (Rattus norvegicus) was 119.94 L/kg. For the same compound, the CL/F [27] was 210 mL/min/kg, the inhibition in vivo at 130 mg/kg (4T1 [28]) was 84.8% and the inhibition in vivo at 90 mg/kg (4T1 [29]) was 70.3%.
